# Source: PubChem BioAssay (The Scripps Research Institute Molecular Screening Center)
# 5-HT1A blocker – antagonists of human 5-HT1a serotonin receptor | P08908 | CHO 5-HT1a Ga15 NFAT-bla reporter, antagonist mode | inhibition, % at 10 µM | hit rate 0.68% among 62,000 | AID 612;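 active means inhibition above the mean of all tested compounds plus 3 SD, cut at about 43% in these data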;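 further: receptor stimulated by 5-CT agonist at 100 nM near EC80; beta-lactamase reporter measured by ratiometric fluorescence of a cleavable substrate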
# Target sequence (P08908 whole entry, looked up): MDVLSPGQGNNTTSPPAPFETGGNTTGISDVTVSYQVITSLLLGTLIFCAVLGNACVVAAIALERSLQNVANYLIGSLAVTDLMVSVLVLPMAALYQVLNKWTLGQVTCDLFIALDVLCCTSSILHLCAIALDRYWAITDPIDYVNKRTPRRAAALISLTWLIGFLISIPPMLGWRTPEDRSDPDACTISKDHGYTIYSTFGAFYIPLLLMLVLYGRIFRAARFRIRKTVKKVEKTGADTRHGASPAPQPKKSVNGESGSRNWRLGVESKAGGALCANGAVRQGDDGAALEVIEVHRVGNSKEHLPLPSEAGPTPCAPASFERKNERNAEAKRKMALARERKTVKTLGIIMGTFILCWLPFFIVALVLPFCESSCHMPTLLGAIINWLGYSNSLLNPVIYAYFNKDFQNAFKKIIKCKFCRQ
# 5HT1E antag – antagonists of human 5-HT1E serotonin receptor; inhibition, % at 6 µM; hit rate 0.99% among 65,000; AID 571; P28566; CHO 5-HT1E Ga15 NFAT-bla reporter, FRET, antagonist;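 active means inhibition above a set limit, the mean inhibition across every tested compound plus 3 SD, cut at about 29% in these data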;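 further: signal is the 460 over 535 nm emission ratio of beta-lactamase substrate; 0% = agonist plus DMSO wells and 100% = wells without agonist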
# 5HT1E ag – activates the human 5-HT1E serotonin receptor. activation, % at 6 µM. P28566. hit rate 0.69% among 65,000. CHO 5-HT1E Ga15 NFAT-bla reporter, FRET; 0% DMSO wells, 100% control agonist wells;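 active means activation above a set limit, the screen-wide mean activation plus 3 SD, cut at about 8.5% in these data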;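 further: 100% = positive control agonist at 1 µM giving full maximal response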
# HTR1A agonist – activates the human 5-HT1a serotonin receptor; P08908; CHO 5-HT1a Ga15 NFAT-bla reporter, FRET ratio; 0% basal, 100% maximal reference agonist; activation, % at 10 µM; hit rate 0.56% among 65,000; AID 567;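 active means activation above the screen-wide mean activation plus 3 SD, cut at about 19% in these data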;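 further: 0% = DMSO wells and 100% = 5-CT at EC100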
# S1P3 ag – activates the human S1P3 receptor | AID 373 | activation, % at 4.5 µM | hit rate 0.1% among 60,000 | S1P3 NFAT-BLA reporter cells, agonism, FRET ratio; relative to 1 µM S1P, basal subtracted;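 active means activation above the screen-wide mean plus 3 SD, cut at about 4.5% in these data, passing the limit was not always enough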
#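 material = human S1P3 NFAT-BLA reporter CHO cells | schedule = 4 h compound at 37 °C, 2 h substrate at RT | measured by = fluorescent BLA substrate, ex 405 nm, em 460/535 nm ratio | controls = 1 µM S1P reference | replication = primary once, confirmation triplicate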
# An asterisk follows results filed as active; . = no result shown. This is a sample that favours compounds with a hit; in the whole collection about 2.6% have one here.
SMILES,5-HT1A blocker,5HT1E antag,5HT1E ag,HTR1A agonist,S1P3 ag
Cc1nc(N2CCN(C)CC2)c2c(C)c(C(=O)Nc3ccc(F)cc3)sc2n1,-7.9,-8.5,20.3*,0.5,.
Cn1nnnc1Sc1ncnc2scc(-c3ccc(F)cc3)c12,33.7,47.6*,0.2,0.5,-0.9
COc1ccc(C2(O)CCN(CCCCOc3ccccc3)CC2)cc1,66.6*,4.1,0.1,-1.1,0.1
CSCC[C@H](NC(=O)Nc1ccc(C)cc1C)C(=O)O,-3.9,4.7,0.1,110.8*,0.7
Cc1cc(C)nc(SCc2nc(N)nc(-c3ccccc3O)n2)n1,4.5,23.2,-0.6,1.4,-0.3
CC1CCC(NC(=O)C2CCN(C(=O)NC3CCCCC3)CC2)CC1 (stereo not given),-3.1,-0.4,-0.1,1.0,0.4
COc1ccc(C(=O)N2CCc3cc(OC)c(OC)cc3C2)cc1OC,3.2,10.5,0.2,-1.4,-0.1
CCC(C)Sc1nc2c(c(=O)[nH]c(=O)n2C)n1Cc1ccccc1Cl (stereo not given),-1.1,19.4,0.5,2.3,-1.5
CCCNC(=O)c1c(N)n(-c2cccc(OC)c2)c2nc3ccccc3nc12,-25.9,-11.2,8.7*,41.7*,1.9
CCCc1nc(SCC(=O)N2CCC(Cc3ccccc3)CC2)c2c(=O)n(C)c(=O)n(C)c2n1,2.6,1.0,0.6,1.9,-0.4
CC1=CC(C)(C)N=C(Nc2ccc(C)cc2)S1,0.3,1.2,0.0,-1.2,0.3
N=c1c(S(=O)(=O)c2ccc(Cl)cc2)cc2c(=O)n3ccccc3nc2n1CCN1CCOCC1,-50.8,-0.5,8.1,23.8*,0.7
Cc1ccc(CNc2cc(-c3nn4c(C)nnc4s3)ccc2C)s1,5.4,14.5,0.8,2.3,-1.4
Cc1cc(C(=O)NCCN2CCN(c3cccc(Cl)c3)CC2)n(-c2ccccc2)n1,23.6,-4.2,1.5,30.8*,-1.7
O=c1c2ccccc2nc(SCc2cn3ccsc3n2)n1-c1ccccc1,-1.2,37.6*,0.5,1.0,-0.2
COCCCNC(=O)c1c(N)n(-c2cccc(S(N)(=O)=O)c2)c2nc3ccccc3nc12,-25.3,-2.3,2.9,5.8,1.0
CCOc1ccccc1N1CCN(Cc2ccc(OC)c(OC)c2OC)CC1,79.8*,2.8,16.6*,-3.4,-1.4
O=C(NCCc1c[nH]c2ccccc12)C(F)(F)C(F)F,9.1,10.6,25.6*,-0.4,-0.7
O=c1c2ccccc2nc(SCc2cn3ccsc3n2)n1-c1ccccc1F,11.7,43.0*,0.0,9.5,-1.2
c1ccc(CCn2nnnc2C(c2cccnc2)N2CCN(c3nc4ccccc4s3)CC2)cc1 (stereo not given),17.8,1.7,1.0,2.4,0.2
CCCC(c1nnnn1Cc1ccco1)N1CCN(c2cc(Cl)ccc2C)CC1 (stereo not given),51.2*,0.1,-0.3,-1.8,-1.7
CCn1c(=N)c(C(=O)NC)cc2c(=O)n3cccc(C)c3nc21,0.7,-6.3,0.8,-3.1,-0.6
COc1ccc2c3c(cccc13)NN=C2C,-3.1,3.7,0.1,0.6,-0.3
COC(=O)c1c(C)[nH]c(C(=O)C(C)Sc2nnc(-c3cc(OC)c(OC)c(OC)c3)o2)c1C (stereo not given),6.3,-4.0,-0.3,0.2,-1.4
COc1cc2c(cc1OC)C1=C(C#N)CN(CC(=O)O)CN1CC2,5.0,32.7*,-0.9,0.2,-0.5
SMILES,5-HT1A blocker,5HT1E antag,5HT1E ag,HTR1A agonist,S1P3 ag
COc1ccccc1N1CCN(CC(=O)Nc2cc(C)nn2-c2nc(C)cc(C)n2)CC1,-3.4,-2.9,0.6,3.2,.
COc1ccc2c(c1)sc1nc(-c3ccccc3)cn12,64.6*,75.0*,-1.1,0.7,-1.3
COCCn1c(=O)[nH]c2cc(C(=O)NCCN3CCN(c4cccc(Cl)c4)CC3)ccc2c1=O,22.6,7.7,1.8,27.8*,.
CCCCCn1c(NCc2ccco2)nc2ccccc21,19.3,16.7,22.5*,-1.4,-0.5
CCOC(=O)CC1=C(C(=O)OCC)C(c2ccc(C)o2)C(C#N)=C(N)O1 (stereo not given),52.6*,35.0*,-0.8,-0.3,-1.3
Oc1ccccc1C1=Nc2ncnn2C(c2ccc(F)cc2)C1 (stereo not given),16.7,-5.2,1.6,0.3,-0.9
CC1CCN(c2nc(-c3ccco3)c3c(c2C#N)CC(C)(C)OC3)CC1,14.4,-1.1,0.3,3.1,-0.1
Cc1ccc(OCCn2cc(/C(N)=N/O)c3ccccc32)cc1C,42.1,35.7*,1.4,4.1,-1.0
COc1cc2c(cc1OC)CN(C(=O)COc1ccc(C#N)cc1)CC2,-2.3,-1.8,-0.5,-2.5,-0.4
c1ccc(CCn2nnnc2C(c2cccnc2)N2CCN(c3ccccc3)CC2)cc1 (stereo not given),8.7,1.2,9.9*,-0.8,-0.6
CCCCOC(=O)Nc1ccc(S(=O)(=O)Nc2nc(C)cc(C)n2)cc1,.,10.9,11.5*,5.6,-1.1
O=C(NCc1cccnc1)C1CCCN(S(=O)(=O)c2ccccc2)C1 (stereo not given),9.4,1.7,-0.5,2.7,-0.7
Cc1ccc2c(=O)c(CN(C)C3CCN(C)CC3)c(C)[nH]c2c1C,.,12.3,-0.6,-0.7,-2.8
CCN1CCN(C(=O)c2ccc(NS(=O)(=O)c3ccccc3)cc2)CC1,-3.7,-11.8,0.2,-1.1,-1.1
COc1ccc(C(c2nnnn2Cc2cccs2)N2CCN(c3ccccc3F)CC2)cc1 (stereo not given),32.5,2.1,0.3,-2.5,-1.7
CCOC(=O)c1c(NC(=O)c2nn(CC)cc2Br)c(C#N)cn1-c1ccccc1,18.0,40.0*,-0.1,1.4,-0.3
CC(C)c1ccc(-c2nnn(Cc3nc4ccccc4s3)n2)cc1,22.9,-3.2,-1.0,3.1,-0.2
Cc1cc2oc3c(c(=O)c2cc1C)C(c1ccc(C(C)C)cc1)N(CCCN1CCOCC1)C3=O (stereo not given),-2.4,3.5,1.6,2.7,-0.6
Nc1nc2ccc(OC(F)(F)F)cc2s1,.,14.8,0.5,23.7*,-3.2
O=C(NCCCn1ccnc1)c1cc(-c2ccc3c(c2)OCO3)on1,-12.3,5.8,-0.3,0.3,-1.1
O=C(CSc1cccc2cccnc12)N1CCCC1,17.1,41.6*,0.4,-0.6,-0.5
Cc1cc(/C=N/n2cnnc2)c(C)n1-c1cc(Cl)ccc1Cl,51.6*,39.7*,-0.9,-4.6,-0.6
Cc1ccc(C(=O)Nc2nc3ccccc3c(=O)s2)cc1,66.6*,-4.5,0.1,-1.5,0.7
CCOc1ccc(NC(=O)CCN2CCN(c3ccccc3)CC2)cc1,68.2*,23.4,0.0,3.4,-1.9
COC(=O)c1ccc(-n2c(C)cc(/C=N/n3cnnc3)c2C)cc1,2.3,1.7,18.6*,-1.9,-2.0
Clc1ccc(SCCn2ccnc2)cc1,1.4,-3.2,-0.8,-1.0,-1.5
